A number with no mark means an inactive call. Inconclusive results are not listed. The source made the active and inactive calls.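 How the source made its calls, unless noted: active means RAM network inhibition above 8.4% in each of two replicates, 3 SD over the compound average; inconclusive means above 8.4% inhibition in only one replicate; inactive means 8.4% inhibition or less in each replicate.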
How the values were obtained:
[1] = OD615 S. cerevisiae growth inhibition, permissive medium, pilot counter-assay, permissive growth control for S. cerevisiae lifespan shortening project (AID 705;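 active means growth inhibition above 25% in both replicates, a cutoff set 3 SD above the mean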); settings: OD615, 24 h, at 10 µM, hits give high values
Outline: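 assay system = Saccharomyces cerevisiae strain carrying genetically modified DeaD replicative-lifespan system | medium = SC raffinose/galactose permissive medium | dosing = 10 µM single dose, 0.25% DMSO | schedule = 24 h compound exposure at 30 °C after 4 h pre-growth | measured by = OD at 615 nm | read-out basis = growth inhibition from lowered OD615 after 24 h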

[2] = Restrictive medium S. cerevisiae growth inhibition, OD615, pilot screen of yeast lifespan reduction project, restrictive growth control (AID 706;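 active means growth inhibition above a set limit, 3 SD over mean compound inhibition, in both replicates, cut at about 43% in these data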;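 further: modified DeaD lifespan yeast strain shifted to restrictive glucose medium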); settings: OD615, 48 h, at 10 µM, hits give high values
Outline: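 Buffer or medium: CSMM-D glucose medium. Material: genetically modified Saccharomyces cerevisiae, DeaD replicative lifespan assay strain. Times: 48 h compound exposure at 30 °C. Measured by: optical density at 615 nm.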

[3] = viability gain of MRP-1-high H69AR cells under doxorubicin, pilot screen, MRP-1 activator project, CellTiter-Glo, duplicate (AID 807;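 active means viability increase at or above a cutoff of the median across tested compounds plus 3 SD, cut at about 8.5% in these data, passing the limit was not always enough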;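 further: compound pretreatment 18-22 h then 72 h combined with doxorubicin; 0% = doxorubicin alone and 100% = vehicle without doxorubicin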); settings: H69AR viability with doxorubicin, CellTiter-Glo luminescence; at 10 µM; hits give high values
[4] = growth suppression of beta-catenin knockout HCT116, pilot screen, human colon tumor cells (AID 823;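 active means cell viability at or below a set limit in both duplicate runs, the limit being the all-compound median minus 4 SD, cut at about 23% in these data, passing the limit was not always enough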;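 further: 0% = wells killed by 20 µM Hyamine and 100% = untreated DMSO cell wells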); settings: CellTiter-Glo, 60 h, at 10 µM, hits give low values
[5] = growth suppression of PTEN-deleted HCT116, pilot screen, cell-based, HCT116 clonal line, CellTiter-Glo (AID 824;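 active means viability at or below 27.92% in each of two runs, the all-compound median minus 4 SD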;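 further: 0% = 20 µM Hyamine control and 100% = vehicle cell control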); settings: 60 h, at 10 µM, hits give low values
[6] = inhibitors of the yeast RAM network, pilot screen, dse1pr::URA3 reporter, 5-FOA selection (AID 869;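 active means inhibition over a set limit, the all-compound mean plus 3 SD, in both replicate runs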;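 further: 0% = DMSO wells with no growth and 100% = 10 µM 1-NA-PP1 with full growth; RAM network block rescues cells from 5-FOA so hits raise OD615 growth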); settings: S. cerevisiae dse1pr::URA3 5-FOA growth, OD615, 2 d; at 10 µM; hits give high values; strain carries analog-sensitive mutant Cbk1 kinase
[7] = RAM signaling pathway blockade in yeast – S. cerevisiae, Pdr1DBD-CYC8 efflux-inhibited sensitized strain, primary screen (AID 1298);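 further: 0% = DMSO untreated cells without growth and 100% = 10 µM 1-NA-PP1 full growth; higher means more yeast growth rescued from 5-FOA killing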; settings: S. cerevisiae cbk1-as DSE1-URA3 strain, 5-FOA growth OD615, 2 d; at 50 µM; hits give high values

| SMILES | growth inhibition [1] [%] | growth inhibition [2] [%] | viability increase [3] [%] | viability [4] | viability [5] | inhibition [6] [%] | RAM network inhibition [7] [%] |
| --- | --- | --- | --- | --- | --- | --- | --- |
| Cc1csc2nc(CNS(=O)(=O)c3ccc4c(c3)OCCO4)cn12 | 4.07 | -5.18 | -1.85 | 91.9% | 85.7% | 3.93 | 2.03 |
| Cc1cc(C)n2nc(Nc3ccccc3)cc2n1 | -3.93 | -10.7 | -4.34 | 90.1% | 89.7% | 1.97 | 4.89 |
| Cc1c(NC(=O)c2ccco2)cccc1-c1nc2cccnc2s1 | 1.62 | -4.21 | -4.21 | 97.4% | 95.5% | 2.2 | 5.74 |
| N#Cc1nc(-c2ccccc2Cl)oc1NCC1CCCO1 (configuration not stated) | -2.88 | 8.84 | 0.31 | 91.1% | 86.8% | 1.48 | 1.33 |
| COc1ccc(Nc2cc(C)nc3nc(C)nn23)cc1Cl | 0.45 | 13.4 | -3.91 | 101% | 93.5% | -0.465 | -0.01 |
| CC1(C)SCC2C(=O)N3C(CSC3(C)C)C(=O)N21 (configuration not stated) | 2.82 | -6.7 | 0.02 | 107% | 96.2% | 1.5 | 4.22 |
| CC(=O)c1cccc(NC(=O)c2cnn3ccccc23)c1 | -8.43 | -17.2 | -2.54 | 95.5% | 84.4% | 1.73 | 4.75 |
| COc1ccccc1N(CC(=O)Nc1c(C)cccc1C)S(C)(=O)=O | -11.2 | -8.78 | -1.48 | 101% | 98.2% | 0.715 | 3.12 |
| O=C(CSc1nc2ccccc2[nH]1)Nc1ccc(F)cc1 | 3.95 | 11.3 | 0.83 | 97.7% | 90.2% | 0.255 | 5.07 |
| O=C(COc1ccc2c3c(c(=O)oc2c1)CCC3)c1ccc2c(c1)OCO2 | -8.44 | -1.49 | 2.35 | 63.2% | 65.1% | 2.27 | 7.83 |
| CCCn1c(CNS(=O)(=O)c2ccc(C)cc2)nc2ccccc21 | -7.5 | 7.18 | -2.43 | 83.6% | 85.2% | 0.135 | 0.52 |
| CCCn1cc(S(=O)(=O)CC(=O)Nc2ccc(OC)cc2OC)c2ccccc21 | -7.84 | 6.44 | -1.59 | 97.9% | 96.4% | 2.81 | -0.12 |
| CCOC(=O)c1c(C)n(C)c2cc(Br)c(C(=O)OC)cc12 | 8.75 | -4.36 | -3.53 | 97% | 96.3% | 1.99 | 7.11 |
| COc1ccc(-n2c(Cc3cccn3C)nnc2SCC(=O)NC2CCCC2)cc1 | -6.13 | 5.99 | 0.53 | 94.1% | 92.4% | 0.835 | 3.89 |
| COc1cccc(CNC(=O)C2CCN(S(=O)(=O)c3cccc4cccnc34)CC2)c1 | -10.5 | -2.92 | -1.45 | 100% | 97.5% | 2.88 | 3.03 |
| O=C(O)CCn1c(=O)[nH]c2ccccc2c1=O | -6.32 | -15.1 | 0.62 | 109% | 105% | 1.34 | 0.63 |
| Cc1cccc(N=C2NC(=O)/C(=C3/C(=O)N(C)c4ccccc43)S2)c1C | -18.4 | -15.6 | -7.01 | 95.5% | 91.1% | 2.91 | 1.77 |
| CCOC(=O)C1=C(N)OC2=C(C(=O)CCC2)C1c1ccccc1OCC (configuration not stated) | -3.85 | -4.66 | -0.08 | 100% | 103% | 1.05 | 8.68 |

| SMILES | growth inhibition [1] [%] | growth inhibition [2] [%] | viability increase [3] [%] | viability [4] | viability [5] | inhibition [6] [%] | RAM network inhibition [7] [%] |
| --- | --- | --- | --- | --- | --- | --- | --- |
| NC(=O)CN1CCN(C(=O)NC2CCCCC2)CC1 | -18.1 | -12.7 | 0.06 | 96% | 97.9% | 2.7 | 2.11 |
| Cc1nnc(NC(=O)CSc2nnc(Cc3cccn3C)n2-c2cccc(C(F)(F)F)c2)s1 | -1.29 | 13.7 | -3.3 | 98.8% | 94% | 0.075 | 3.85 |
| CCCCNC(=O)c1cc(-c2ccc(OC)c(OC)c2)on1 | 0.455 | 5.25 | 2.07 | 104% | 96.9% | -0.37 | -0.26 |
| CCCCNC(=O)C1c2cc(OC)c(OC)cc2C(=O)N(C)C1c1ccc(OC)cc1 (configuration not stated) | -7.31 | -7.21 | -2.49 | 92.5% | 98.4% | 1.63 | 1.97 |
| O=C1C(C=NCc2ccco2)=C(O)c2ccccc21 | -0.635 | -1.76 | -3.09 | 82.1% | 89.9% | 0.74 | -0.41 |
| CC1(C)CC(=O)C(C=NC2CCCCC2)=C(O)C1 | 0.43 | -1.72 | -1.23 | 98.7% | 94.8% | 1.33 | -1.28 |
| O=C(Cn1nc(Cc2cccnc2)c2ccccc2c1=O)NCC1COc2ccccc2O1 (configuration not stated) | 3.08 | -0.92 | -1.71 | 90.5% | 95.3% | 1.99 | 0.96 |
| COc1ccc2c(c1)[nH]c1c(N3CCN(Cc4ccc5c(c4)OCO5)CC3)ncnc12 | -15.7 | -18.4 | -5.9 | 11.9% (active) | 23.1% (active) | 2.08 | 5.66 |
| CNC(=O)c1c[nH]n2c(=O)c(Cc3ccccc3F)c(C)nc12 | -2.95 | -3.94 | -0.89 | 87.7% | 91.6% | 1.17 | 3.18 |
| Cn1c(CCNC(=O)C(C)(C)C)nc2ccccc21 | -4.42 | -7.26 | 0.98 | 95.3% | 98.5% | 2.58 | 4.43 |
| CC(=O)c1cccc(NC(=O)c2cc(C)no2)c1 | -4.53 | -12.4 | -1.41 | 98.9% | 92.5% | 1.26 | -1.99 |
| Cn1c(SCC(=O)N2CCCCCC2)nc2c([nH]c3ccccc32)c1=O | -14.3 | -27.8 | -5.85 | 89% | 86.7% | 3.46 | 8.37 |
| CC(=O)c1ccc(N2CCN(C(=O)c3cc4c(=O)n(C)c5ccccc5c4n3C)CC2)cc1 | -6.79 | -16.3 | -3.01 | 96.5% | 88.5% | 1.98 | 2.91 |
| O=C(Cc1ccc2c(c1)OCCO2)c1c(O)cc(O)cc1O | -12.3 | -4.45 | -1.79 | 96.1% | 94% | 3.34 | 6.58 |
| CC1CC(C)CN(C(=O)CSc2nnc(-c3ccc(Cl)s3)o2)C1 (configuration not stated) | -4.71 | -6.08 | 2.04 | 96.5% | 92.4% | 0.75 | 2.52 |
| CC(=O)C1C(c2ccc(O)cc2)NC(=O)NC1(O)C(F)(F)F (configuration not stated) | -15.9 | -25.1 | -1.41 | 102% | 98.7% | 2.78 | 4.56 |
| CCn1cc(C2=NC(C(C)C)CO2)c2ccccc21 (configuration not stated) | -12 | -6.49 | -2.74 | 99.2% | 95.9% | 1.54 | 2.06 |
| O=C(NC1CCCCCC1)C1C2C=CC3(CN(Cc4cccnc4)C(=O)C13)O2 (configuration not stated) | 0.045 | 8.75 | 0.68 | 101% | 107% | 0.18 | 1.44 |

From PubChem BioAssay
